This is a sample that favours compounds with a hit; in the whole collection about 0.91% have one here.
G6PDH counter: L. mesenteroides G6PDH inhibitors, counter-screen for G6PDH-coupled screening assays, biochemical, Leuconostoc mesenteroides enzyme; glucose-6-phosphate dehydrogenase [Leuconostoc mesenteroides]; Purified L. mesenteroides G6PDH, diaphorase/resazurin coupled fluorescence, 45 min; inhibition, % at 5 µM; 200,000 tested, 0.12% active; AID 1020, 2008; in the data active = inhibition above about 50%
Redox H2O2 prof: compounds producing H2O2 with reducing agent – biochemical, NIH compound library profiling, artefact control for MLSCN library redox annotation, primary screen; DTT-dependent redox cycling H2O2, phenol red/HRP absorbance; 100% = 100 µM peroxide control, 0% = buffer; activation, % at 10 µM; 200,000 tested, 0.03% active; AID 878, 2007;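 active = activation of at least 50% relative to the plate's high and low controls in the primary single-dose screen; inactive = activation below 50%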;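 also: compound incubated with DTT at 0.8 mM final as the reducing agent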
p97 ATPase inh: inhibitors of human p97 ATPase, primary screen, biochemical; Transitional endoplasmic reticulum ATPase (Homo sapiens), P55072; recombinant p97 ATPase, Kinase-Glo ATP luminescence, 3 h; inhibition, % at 8 µM; 220,000 tested, 0.42% active; AID 1481, 2009; in the data active = inhibition above about 15%
Target sequence (P55072 whole entry, looked up): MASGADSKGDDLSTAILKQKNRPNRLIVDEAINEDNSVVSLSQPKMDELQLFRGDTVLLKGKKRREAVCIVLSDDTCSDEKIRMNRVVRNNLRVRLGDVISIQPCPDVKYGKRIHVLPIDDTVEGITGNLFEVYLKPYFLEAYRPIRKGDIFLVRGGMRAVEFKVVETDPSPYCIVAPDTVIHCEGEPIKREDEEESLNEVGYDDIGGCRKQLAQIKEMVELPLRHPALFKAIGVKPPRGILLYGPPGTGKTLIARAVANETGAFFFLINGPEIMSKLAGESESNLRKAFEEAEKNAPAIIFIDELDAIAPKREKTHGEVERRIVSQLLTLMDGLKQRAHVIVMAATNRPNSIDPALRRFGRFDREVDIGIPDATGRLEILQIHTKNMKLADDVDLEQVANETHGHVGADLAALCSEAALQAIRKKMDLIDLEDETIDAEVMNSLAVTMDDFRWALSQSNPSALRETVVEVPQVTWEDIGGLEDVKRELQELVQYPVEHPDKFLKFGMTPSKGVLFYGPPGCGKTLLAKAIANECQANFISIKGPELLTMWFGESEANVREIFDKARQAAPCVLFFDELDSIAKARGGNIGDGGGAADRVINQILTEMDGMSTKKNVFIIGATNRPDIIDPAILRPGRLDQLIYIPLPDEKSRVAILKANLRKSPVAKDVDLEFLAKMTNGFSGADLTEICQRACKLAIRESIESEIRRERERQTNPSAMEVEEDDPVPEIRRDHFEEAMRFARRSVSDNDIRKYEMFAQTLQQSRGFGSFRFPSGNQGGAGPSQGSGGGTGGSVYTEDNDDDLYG
PMI act hi M6P: human PMI activators, high substrate, primary screen, biochemical, fluorescence intensity, near-saturating mannose 6-phosphate | 190,000 tested, 0.34% active | AID 1216, 2008 | coupled PMI enzyme assay, resazurin fluorescence, 20 min; hits give high values; 1 = untreated enzyme, 0 = substrate-free blank | Mannose-6-phosphate isomerase (Homo sapiens), P34949 | activation factor at 20 µM;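 active = activation factor of 2 or more at 20 µM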
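Material: human phosphomannose isomerase with PGI, G6PDH, diaphorase coupling enzymes. Quantity: 15 ng/mL PMI. Medium: HEPES pH 7.4 buffer with MgCl2 and Tween-20. Reagent: Near-saturating mannose-6-phosphate, 1.0 mM. Compound: 20 µM single dose. Times: enzyme reaction with compound 20 min at room temperature. Detection: resorufin fluorescence at Ex 544/Em 590 nm.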
PMI act: activators of human PMI, primary screen, biochemical, fluorescence intensity, near-Km mannose 6-phosphate; AID 1214, 2008; activation factor at 20 µM; purified human PMI, coupled resazurin fluorescence, 20 min; hits give high values; 1 = vehicle control, 0 substrate-free wells; 190,000 tested, 0.005% active; Mannose-6-phosphate isomerase (Homo sapiens), P34949;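 active = activation factor of 2 or more at 20 µM, relative to plate controls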
TbHK1 inh: Trypanosoma brucei hexokinase 1 inhibitors, primary screen, biochemical, G6PDH-coupled NADH absorbance, MLSCN library; AID 1430, 2008; recombinant TbHK1, G6PDH-coupled NADH A340; 220,000 tested, 0.11% active; inhibition, % at 10 µM; hexokinase 1 [Trypanosoma brucei];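 active = inhibition of 50% or more in the single-dose primary screen; inactive = inhibition below 50%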
Of the large screens only hits and unclear results are named; the others gave an inactive call.

C=CCc1cccc2cc(C(=O)O)c(=O)oc12	none
CCN(CC)C(=O)c1ccc2c(c1[N+](=O)[O-])C(=O)c1ccccc1C2=O	none
CC(=O)NC(Cc1ccccc1)C(=O)OCC(=O)c1ccc(F)cc1 (stereo not given)	none
CCOc1ccc(C2NC(=O)c3sc(=S)n(-c4ccccc4)c3N2)cc1 (stereo not given)	PMI act hi M6P 2.3
C/C(=N/NC(=O)C(C)n1nc(C)c([N+](=O)[O-])c1C)c1ccc(OCC(N)=O)cc1 (stereo not given)	none (no result: G6PDH counter, Redox H2O2 prof, PMI act hi M6P, PMI act)
COC(=O)C(NNc1ccccc1)(NC(=O)c1cccc(F)c1)C(F)(F)F (stereo not given)	PMI act hi M6P 2.2
O=c1/c(=C\c2cc([N+](=O)[O-])cc([N+](=O)[O-])c2O)sc2nc3ccccc3n12	PMI act hi M6P 2.4, TbHK1 inh 60
O=C(COc1ccccc1)Nc1ccc(Cl)cc1Cl	none
CC1=C(CC(=O)c2ccccc2)C(=O)c2ccccc2C1=O	G6PDH counter 56
Cc1cc(=S)c2cccc(C)c2[nH]1	PMI act hi M6P 2.7
COc1ccc(C(=O)c2ccc(CC(=O)O)s2)cc1	PMI act hi M6P 2.4
O=C1CCCC/C1=N\Nc1ccc(C2CCCCC2)cc1	none (no result: G6PDH counter, Redox H2O2 prof, PMI act hi M6P, PMI act)
CCOC(=O)C1C(c2cccc(F)c2)NC(=S)NC1(O)C(F)(F)F (stereo not given)	none
CN(CCCNC(=O)C1CCN(S(=O)(=O)c2cccc3nsnc23)CC1)Cc1ccccc1	TbHK1 inh 58
Cc1nn(C)cc1C1Nc2ccccc2C(=O)N1O (stereo not given)	PMI act hi M6P 2.2
O=C(O)CCSc1nnc(COc2cccc3ccccc23)n1-c1cccc(Cl)c1	none
COc1ccc(-n2c(C)cc(C3=NNC(=NC4CC4)SC3)c2C)cc1	p97 ATPase inh 21.6
CC(=O)/C(=N/Nc1ccccc1)N1CCOCC1	none
CCOC(=O)c1cc(NC(=O)c2ccccc2)c(=O)oc1C(F)(F)F	PMI act hi M6P 2.2
O=C1CCN(N=Nc2cccc(Cl)c2)N1	PMI act hi M6P 2.2
C=C1c2cc(C)ccc2NC(=O)N1c1ccc(C)cc1	PMI act hi M6P 2.4
COCCCNC(=S)NCCNc1nc2c(C)c(C)ccc2cc1C#N	PMI act hi M6P 2.8
CC1(C)OC(c2ccccc2)=C/C(=C/C=N/NC(=O)c2ccncc2)O1	none
CCOC(=O)c1c(C)oc2c1c(C=NCCC(=O)O)c(O)c1ccccc12	G6PDH counter 52
CC(C)OC(=O)C(=O)NNc1ccccc1	none
Cc1ccc(N2C(=O)C3C4C=CC(C4)C3C2=O)cc1C (stereo not given)	none
O=c1/c(=C/c2ccccn2)sc2nc3ccccc3n12	none
COc1ccc(-c2cc3nnc(-c4ccccc4)nc3s2)cc1	PMI act hi M6P 2.5
CCn1c(SCC(=O)N2CCN(c3ccccc3)CC2)nnc1-c1ccncc1	PMI act hi M6P 2.6
COCCCNC(=O)c1cc(S(=O)(=O)N2CCOCC2)ccc1SCc1cccc(OC)c1OC	none
Nc1ccc(O)c(-c2nc3ccccc3s2)c1	none
COc1ccc(C2NC(=O)c3sc(=S)n(-c4ccccc4)c3N2)cc1 (stereo not given)	none
COc1ccc2c(C)cc(SCC(=O)NCCN3C(=O)CSC3=O)nc2c1	none
O=c1c(/C=N/Nc2ccccc2)c(Sc2nnnn2-c2ccccc2)nc2ccccn12	PMI act hi M6P 2
O=C1C=C(O)c2cccc(O)c2C1=O	none (no result: G6PDH counter, Redox H2O2 prof, p97 ATPase inh, PMI act hi M6P, PMI act)
CCOc1ccc(S(=O)(=O)Nc2ccc(C(=O)NN)cc2)cc1	none (no result: G6PDH counter, Redox H2O2 prof, PMI act hi M6P, PMI act)
Cc1sc2nc3ccc(N4CCCC4)nn3c(=O)c2c1C	PMI act hi M6P 2.2
Cc1cc(C)c2c(c1)[C@@H]1C=CC[C@@H]1[C@H](c1ccc(S(=O)(=O)N3CCOCC3)cc1)N2	PMI act hi M6P 2.2
S=c1[nH]c(-c2ccccc2)cs1	PMI act hi M6P 2.1
CCN(CC(=O)Nc1cccc(C(C)=O)c1)S(=O)(=O)c1ccccc1	none
Cc1onc(-c2ccc(Cl)cc2Cl)c1-c1csc(N/N=C/c2ccccc2)n1	none (no result: G6PDH counter, Redox H2O2 prof, PMI act hi M6P, PMI act)
COc1ccc(N=Nc2nc3ccc(Br)cc3n2C)cc1	PMI act hi M6P 2.2
CC1=CC(=O)c2c(O)ccc(O)c2C1=O	G6PDH counter 58
CCOC(=O)c1cc(NC(=O)c2ccc(OC)cc2)c(=O)oc1-c1ccccc1	none
Cc1cc(NC(=O)c2cccc(Oc3ccccc3)c2)n[nH]1	none
O=C(OCC(=O)N1CCc2ccccc2C1)c1cccs1	none
Cc1cc(C)c2cc(C#N)c(NCCNC(=S)NCCCN3CCOCC3)nc2c1	none
O=C1NC(c2ccccc2)Nc2c1sc(=S)n2-c1ccccc1 (stereo not given)	PMI act hi M6P 2.2
Cc1c(Cl)cccc1NC(=O)COC(=O)c1c2c(nc3ccccc13)CCN(Cc1ccccc1)C2	none
O=[N+]([O-])c1cccc(/C=N/NS(=O)(=O)c2ccccc2)c1	none
CC1=NN(c2ccc(C)c(C)c2)C(=O)C1C(c1cccc(O)c1)C1C(=O)N(c2ccc(C)c(C)c2)N=C1C (stereo not given)	p97 ATPase inh 35
CCOc1ccc(Nc2nc(NCCN3CCOCC3)nc(OC)n2)cc1	p97 ATPase inh 15
Cc1cc2oc(=O)cc(CN3CCN(S(=O)(=O)c4cccs4)CC3)c2cc1C	none
O=C(COC(=O)CNS(=O)(=O)c1c(Cl)cccc1Cl)Nc1cccnc1Cl	none
COc1ccc(-n2c(O)c(/C=N/NS(=O)(=O)c3cccc([N+](=O)[O-])c3)c3ccccc3c2=O)cc1OC	PMI act hi M6P 2.1
Nc1c(C(=O)N/N=C/c2cccnc2)oc2nc(-c3ccccc3)cc(-c3ccco3)c12	p97 ATPase inh 15 (no result: G6PDH counter, Redox H2O2 prof, PMI act hi M6P, PMI act)
C/C(=C/CCC(C)C1CCC2(C)C3CCC4C(C)(C)C(=O)CCC4(C)C3=CCC12C)C(=O)O (stereo not given)	none (no result: G6PDH counter, Redox H2O2 prof, p97 ATPase inh, PMI act hi M6P, PMI act)
Cc1cc2oc(=O)cc(CN3CCCc4ccccc43)c2cc1C	PMI act hi M6P 2.3
COc1ccc(-c2nc3ccccc3nc2-c2ccccc2)cc1	none
Cc1ccc(S(=O)(=O)N=Nc2c(O)[nH]c3ccccc23)cc1C	PMI act hi M6P 2.2
CN(C)c1ccc(C(=S)N2CCOCC2)cc1Br	PMI act hi M6P 2.6
CCOc1ccc(N2C(=O)CC(NC3CCCCNC3=O)C2=O)cc1 (stereo not given)	none
CCOc1cccc2c1OC1(C)CC2NC(=O)N1Cc1ccccc1 (stereo not given)	none
C=C1c2cc(OC)ccc2NC(=O)N1CC	PMI act hi M6P 2
Cc1cc(=S)[nH]c2ccccc12	PMI act hi M6P 2.1

Screening data (PubChem BioAssay)
